Measurements from ChEMBL document CHEMBL4257555, “Small molecule cores demonstrate non-competitive inhibition of lactate dehydrogenase” (Medchemcomm, 2018).
Active and inactive are the calls of the source. The rule behind the calls is not given here.

Key:
[1] = target: L-lactate dehydrogenase B chain (Sus scrofa) (UniProt P00336); assay: Activation of porcine heart LDH at 1 mM using pyruvate as substrate and NADH as cofactor measured after 2 hrs by stopped-flow spectrometric method relative to control
Sequence of L-lactate dehydrogenase B chain (Sus scrofa) (P00336 whole entry): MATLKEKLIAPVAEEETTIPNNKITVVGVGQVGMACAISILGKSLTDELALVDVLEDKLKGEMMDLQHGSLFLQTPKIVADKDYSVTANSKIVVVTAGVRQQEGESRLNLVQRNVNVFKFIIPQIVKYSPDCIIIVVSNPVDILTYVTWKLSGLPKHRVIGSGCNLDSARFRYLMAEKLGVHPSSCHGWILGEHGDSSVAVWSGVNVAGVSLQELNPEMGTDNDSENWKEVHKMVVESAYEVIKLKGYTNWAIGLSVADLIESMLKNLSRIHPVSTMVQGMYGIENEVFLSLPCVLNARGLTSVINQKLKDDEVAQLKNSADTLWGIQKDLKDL
Method in brief: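 Pig heart LDH buffer-exchanged into 100 mM sodium phosphate pH 7.2, then preincubated 2 h at 4 °C with inhibitor. Final: 5 nN enzyme, 100 μM NADH, 300 μM sodium pyruvate, 37 °C. Stopped-flow mixing of enzyme:NADH:inhibitor with pyruvate, NADH loss read at 340 nm. Initial rates are linear fits averaged over five shots and expressed relative to uninhibited enzyme.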

[2] = target: L-lactate dehydrogenase B chain (Sus scrofa) (UniProt P00336); assay: Binding affinity to porcine heart LDH at 2.14 mM measured every 2 mins for 10 mins by dynamic light scattering analysis
Method in brief: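 DLS on filtered samples of 80 μN phLDH, 4 μM NADH and 2.14 mM inhibitor in 100 mM sodium phosphate pH 7.2 at room temperature. Autocorrelation functions and particle size distributions collected every 2 min for 10 min.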

[3] = target: L-lactate dehydrogenase B chain (Sus scrofa) (UniProt P00336); assay: Inhibition of oxamate binding to porcine heart LDH assessed as relative fluorescence intensity at 35 uM using pyruvate as substrate and NADH as cofactor measured after 2 hrs by fluorescence spectra analysis (reference value: 0.775 +/- 0.013 a.u.)
[4] = target: L-lactate dehydrogenase B chain (Sus scrofa) (UniProt P00336); assay: Inhibition of oxamate binding to porcine heart LDH assessed as relative fluorescence intensity at 6 uM using pyruvate as substrate and NADH as cofactor measured after 2 hrs by fluorescence spectra analysis (reference value: 0.775 +/- 0.013 a.u.)
[5] = target: L-lactate dehydrogenase B chain (Sus scrofa) (UniProt P00336); assay: Inhibition of oxamate binding to porcine heart LDH assessed as emission maximum at 6 uM using pyruvate as substrate and NADH as cofactor measured after 2 hrs by fluorescence spectra analysis (reference value: 452.9 +/- 0.36 nanometer)
[6] = target: L-lactate dehydrogenase B chain (Sus scrofa) (UniProt P00336); assay: Inhibition of oxamate binding to porcine heart LDH assessed as emission maximum at 35 uM using pyruvate as substrate and NADH as cofactor measured after 2 hrs by fluorescence spectra analysis (reference value: 452.9 +/- 0.3 nanometer)
[7] = target: L-lactate dehydrogenase B chain (Sus scrofa) (UniProt P00336); assay: Inhibition of oxamate binding to porcine heart LDH assessed as emission maximum at 961 uM using pyruvate as substrate and NADH as cofactor measured after 2 hrs by fluorescence spectra analysis (reference value: 452.9 +/- 0.3 nanometer)
[8] = target: L-lactate dehydrogenase B chain (Sus scrofa) (UniProt P00336); assay: Inhibition of oxamate binding to porcine heart LDH assessed as relative fluorescence intensity at 961 uM using pyruvate as substrate and NADH as cofactor measured after 2 hrs by fluorescence spectra analysis (reference value: 0.775 +/- 0.013 a.u.)
[9] = target: L-lactate dehydrogenase B chain (Sus scrofa) (UniProt P00336); assay: Inhibition of porcine heart LDH assessed as enzymatic hydride transfer lifetime using pyruvate as substrate and NADH as cofactor measured after 2 hrs by stopped flow spectrometric analysis (reference value: 3.73 +/- 0.0901 ms)
[10] = target: L-lactate dehydrogenase B chain (Sus scrofa) (UniProt P00336); assay: Inhibition of oxamate binding to porcine heart LDH assessed as emission maximum at 1000 uM using pyruvate as substrate and NADH as cofactor measured after 2 hrs by fluorescence spectra analysis (reference value: 452.9 +/- 0.3 nanometer)
[11] = target: L-lactate dehydrogenase B chain (Sus scrofa) (UniProt P00336); assay: Inhibition of oxamate binding to porcine heart LDH assessed as relative fluorescence intensity at 1000 uM using pyruvate as substrate and NADH as cofactor measured after 2 hrs by fluorescence spectra analysis (reference value: 0.775 +/- 0.013 a.u.)
CC(=O)Nc1cccc(O)c1 [12] = assay: (§1) Mixed inhibition of porcine heart LDH assessed as apparent Km for substrate at 10 uM using pyruvate as substrate and NADH as cofactor measured after 2 hrs by Michaelis-Menten plot analysis (reference value: 73 +/- 10 uM); conditions: Sus scrofa
NC(=O)c1cc(O)cc(O)c1 [13] = assay: as §1; conditions: Sus scrofa
CC(=O)Nc1cccc(O)c1 [14] = assay: (§2) Mixed inhibition of porcine heart LDH assessed as apparent Km for substrate at 25 uM using pyruvate as substrate and NADH as cofactor measured after 2 hrs by Michaelis-Menten plot analysis (reference value: 73 +/- 10 uM); conditions: Sus scrofa
NC(=O)c1cc(O)cc(O)c1 [15] = assay: as §2; conditions: Sus scrofa
CC(=O)Nc1cccc(O)c1 [16] = assay: (§3) Mixed inhibition of porcine heart LDH assessed as apparent Km for substrate at 50 uM using pyruvate as substrate and NADH as cofactor measured after 2 hrs by Michaelis-Menten plot analysis (reference value: 73 +/- 10 uM); conditions: Sus scrofa
NC(=O)c1cc(O)cc(O)c1 [17] = assay: as §3; conditions: Sus scrofa
CC(=O)Nc1cccc(O)c1 [18] = assay: (§4) Mixed inhibition of porcine heart LDH assessed as apparent Km for substrate at 100 uM using pyruvate as substrate and NADH as cofactor measured after 2 hrs by Michaelis-Menten plot analysis (reference value: 73 +/- 10 uM); conditions: Sus scrofa
NC(=O)c1cc(O)cc(O)c1 [19] = assay: as §4; conditions: Sus scrofa
CC(=O)Nc1cccc(O)c1 [20] = assay: (§5) Mixed inhibition of porcine heart LDH assessed as apparent Km for substrate at 300 uM using pyruvate as substrate and NADH as cofactor measured after 2 hrs by Michaelis-Menten plot analysis (reference value: 73 +/- 10 uM); conditions: Sus scrofa
NC(=O)c1cc(O)cc(O)c1 [21] = assay: as §5; conditions: Sus scrofa
CC(=O)Nc1cccc(O)c1 [22] = assay: Mixed inhibition of porcine heart LDH assessed as substrate Kcat at 10 uM using pyruvate as substrate and NADH as cofactor measured after 2 hrs by Michaelis-Menten plot analysis (reference value: 232 +/- 13 /sec); conditions: Sus scrofa
CC(=O)Nc1cccc(O)c1 [23] = assay: Mixed inhibition of porcine heart LDH assessed as substrate Kcat at 25 uM using pyruvate as substrate and NADH as cofactor measured after 2 hrs by Michaelis-Menten plot analysis (reference value: 232 +/- 13 /sec); conditions: Sus scrofa
CC(=O)Nc1cccc(O)c1 [24] = assay: Mixed inhibition of porcine heart LDH assessed as substrate Kcat at 50 uM using pyruvate as substrate and NADH as cofactor measured after 2 hrs by Michaelis-Menten plot analysis (reference value: 232 +/- 13 /sec); conditions: Sus scrofa
CC(=O)Nc1cccc(O)c1 [25] = assay: Mixed inhibition of porcine heart LDH assessed as substrate Kcat at 100 uM using pyruvate as substrate and NADH as cofactor measured after 2 hrs by Michaelis-Menten plot analysis (reference value: 232 +/- 13 /sec); conditions: Sus scrofa
CC(=O)Nc1cccc(O)c1 [26] = assay: Mixed inhibition of porcine heart LDH assessed as substrate Kcat at 300 uM using pyruvate as substrate and NADH as cofactor measured after 2 hrs by Michaelis-Menten plot analysis (reference value: 232 +/- 13 /sec); conditions: Sus scrofa
CC(=O)Nc1cccc(O)c1 [27] = assay: Non-competitive inhibition of porcine heart LDH assessed as Kcat for cofactor at 50 uM using pyruvate as substrate and NADH as cofactor measured after 2 hrs by Michaelis-Menten plot analysis (reference value: 221 +/- 10 /sec); conditions: Sus scrofa
CC(=O)Nc1cccc(O)c1 [28] = assay: Non-competitive inhibition of porcine heart LDH assessed as Kcat for cofactor at 300 uM using pyruvate as substrate and NADH as cofactor measured after 2 hrs by Michaelis-Menten plot analysis (reference value: 221 +/- 10 /sec); conditions: Sus scrofa
CC(=O)Nc1cccc(O)c1 [29] = assay: Non-competitive inhibition of porcine heart LDH assessed as apparent Km for cofactor at 50 uM using pyruvate as substrate and NADH as cofactor measured after 2 hrs by Michaelis-Menten plot analysis (reference value: 8 +/- 2 uM); conditions: Sus scrofa
CC(=O)Nc1cccc(O)c1 [30] = assay: Non-competitive inhibition of porcine heart LDH assessed as apparent Km for cofactor at 300 uM using pyruvate as substrate and NADH as cofactor measured after 2 hrs by Michaelis-Menten plot analysis (reference value: 8 +/- 2 uM); conditions: Sus scrofa
NC(=O)c1cc(O)cc(O)c1 [31] = assay: Mixed inhibition of porcine heart LDH assessed as substrate Kcat at 10 uM using pyruvate as substrate and NADH as cofactor measured after 2 hrs by Michaelis-Menten plot analysis (reference value: 319 +/- 8 /sec); conditions: Sus scrofa
NC(=O)c1cc(O)cc(O)c1 [32] = assay: Mixed inhibition of porcine heart LDH assessed as substrate Kcat at 25 uM using pyruvate as substrate and NADH as cofactor measured after 2 hrs by Michaelis-Menten plot analysis (reference value: 319 +/- 8 /sec); conditions: Sus scrofa
NC(=O)c1cc(O)cc(O)c1 [33] = assay: Mixed inhibition of porcine heart LDH assessed as substrate Kcat at 50 uM using pyruvate as substrate and NADH as cofactor measured after 2 hrs by Michaelis-Menten plot analysis (reference value: 319 +/- 8 /sec); conditions: Sus scrofa
NC(=O)c1cc(O)cc(O)c1 [34] = assay: Mixed inhibition of porcine heart LDH assessed as substrate Kcat at 100 uM using pyruvate as substrate and NADH as cofactor measured after 2 hrs by Michaelis-Menten plot analysis (reference value: 319 +/- 8 /sec); conditions: Sus scrofa
NC(=O)c1cc(O)cc(O)c1 [35] = assay: Mixed inhibition of porcine heart LDH assessed as substrate Kcat at 300 uM using pyruvate as substrate and NADH as cofactor measured after 2 hrs by Michaelis-Menten plot analysis (reference value: 319 +/- 8 /sec); conditions: Sus scrofa

Sequence of L-lactate dehydrogenase B chain (Sus scrofa), P00336 (P00336 whole entry): as above

For `N[C@@H](Cc1c[nH]c2ccccc12)C(=O)O`, which Activity [1] is on record?
Its Activity is less than 24%.

With `CC(=O)Nc1ccccc1` as the compound, how does the Activity [2] read?
Its Activity is “Active”.

What does the source list for `NC(=O)c1cc(O)cc(O)c1`?
RFU [3]: 0.759 a.u.; RFU [4]: 0.764 a.u.; Activity [2]: Active; Activity [5]: 453 nm; Activity [6]: 453 nm; Activity [7]: 455 nm; RFU [8]: 0.773 a.u.

Which Activity [2] does the source give for `CC(=O)Nc1cccc(O)c1` here?
Its Activity is “Active”.

And the TIME [9]?
The TIME was 1.09e-06 h.

What about the Activity [10] of the same compound?
The Activity was 449 nm.

And the RFU [11]?
Its RFU is 0.793 a.u.

How did the Km (CC(=O)Nc1cccc(O)c1 [12]) turn out when “L-lactate dehydrogenase B chain (Sus scrofa), P00336” was run?
Its Km is 98 µM.

What about the Km (NC(=O)c1cc(O)cc(O)c1 [13]) of the same compound?
Its Km is 87 µM.

What about the Km (CC(=O)Nc1cccc(O)c1 [14]) of the same compound?
The Km was 98 µM.

And the Km (NC(=O)c1cc(O)cc(O)c1 [15])?
Its Km is 90 µM.

What about the Km (CC(=O)Nc1cccc(O)c1 [16]) of the same compound?
The Km was 155 µM.

And the Km (NC(=O)c1cc(O)cc(O)c1 [17])?
The Km was 102 µM.

And the Km (CC(=O)Nc1cccc(O)c1 [18])?
Its Km is 163 µM.

What about the Km (NC(=O)c1cc(O)cc(O)c1 [19]) of the same compound?
The Km was 116 µM.

And the Km (CC(=O)Nc1cccc(O)c1 [20])?
The Km was 133 µM.

And the Km (NC(=O)c1cc(O)cc(O)c1 [21])?
Its Km is 111 µM.

What about the kcat (CC(=O)Nc1cccc(O)c1 [22]) of the same compound?
Its kcat is 211 s⁻¹.

And the kcat (CC(=O)Nc1cccc(O)c1 [23])?
The kcat was 190 s⁻¹.

And the kcat (CC(=O)Nc1cccc(O)c1 [24])?
The kcat was 175 s⁻¹.

What about the kcat (CC(=O)Nc1cccc(O)c1 [25]) of the same compound?
The kcat was 211 s⁻¹.

And the kcat (CC(=O)Nc1cccc(O)c1 [26])?
Its kcat is 132 s⁻¹.

What about the kcat (CC(=O)Nc1cccc(O)c1 [27]) of the same compound?
Its kcat is 190 s⁻¹.

What about the kcat (CC(=O)Nc1cccc(O)c1 [28]) of the same compound?
Its kcat is 191 s⁻¹.

And the Km (CC(=O)Nc1cccc(O)c1 [29])?
The Km was 7 µM.

And the Km (CC(=O)Nc1cccc(O)c1 [30])?
The Km was 7 µM.

What about the kcat (NC(=O)c1cc(O)cc(O)c1 [31]) of the same compound?
Its kcat is 281 s⁻¹.

And the kcat (NC(=O)c1cc(O)cc(O)c1 [32])?
Its kcat is 229 s⁻¹.

What about the kcat (NC(=O)c1cc(O)cc(O)c1 [33]) of the same compound?
The kcat was 242 s⁻¹.

And the kcat (NC(=O)c1cc(O)cc(O)c1 [34])?
The kcat was 216 s⁻¹.

And the kcat (NC(=O)c1cc(O)cc(O)c1 [35])?
The kcat was 176 s⁻¹.
